Assay: SAD study: safety and tolerability
Format: in vivo, human
Settings: for Abdominal pain TEAE, events / Abdominal pain TEAE, participants / Any event TEAE, events / Any event TEAE, participants / Diarrhea TEAE, events / Diarrhea TEAE, participants / Dysgeusia TEAE, events / Dysgeusia TEAE, participants / Gastrointestinal disorders TEAE, events / Gastrointestinal disorders TEAE, participants / Headache TEAE, events / Headache TEAE, participants / Hypoaesthesia oral TEAE, events / Hypoaesthesia oral TEAE, participants / Infections and infestations TEAE, events / Infections and infestations TEAE, participants / Insomnia TEAE, events / Insomnia TEAE, participants / Nasopharyngitis TEAE, events / Nasopharyngitis TEAE, participants / Nervous system disorders TEAE, events / Nervous system disorders TEAE, participants / Psychiatric disorders TEAE, events / Psychiatric disorders TEAE, participants / Rash TEAE, events / Rash TEAE, participants / Skin and subcutaneous tissue disorders TEAE, events / Skin and subcutaneous tissue disorders TEAE, participants / Tooth infection TEAE, events / Tooth infection TEAE, participants: N = 6
How it was run: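 Healthy males aged 18–55 with BMI 18–30 kg/m² were followed through dosing and a 6–8-day follow-up. Checks: physical examination, clinical laboratory tests, vital signs and 12-lead ECG, with adverse events coded in MedDRA. Events of special interest: ALT ≥2×ULN, QTcF ≥500 ms, Grade ≥2 photosensitivity, symptomatic overdose. Treatment-emergent events were summarised descriptively by organ class, preferred term and dose level for all exposed participants.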

CN1C(=O)c2cccc(OC(F)F)c2[C@H]2C[C@@H]1c1nc3ccc(-c4cnc(C5(N)CCC5)nc4)cc3n12 [Balinatunfib]
4: Any event TEAE, events (SAD 400 mg)
2: Dysgeusia TEAE, events (SAD 400 mg)
0: Abdominal pain TEAE, events (SAD 5 mg) | Any event TEAE, events (SAD 5 mg) | Diarrhea TEAE, events (SAD 5 mg) | Dysgeusia TEAE, events (SAD 5 mg) | Gastrointestinal disorders TEAE, events (SAD 5 mg) | Headache TEAE, events (SAD 5 mg) | Hypoaesthesia oral TEAE, events (SAD 5 mg) | Infections and infestations TEAE, events (SAD 5 mg) | Insomnia TEAE, events (SAD 5 mg) | Nasopharyngitis TEAE, events (SAD 5 mg) | Nervous system disorders TEAE, events (SAD 5 mg) | Psychiatric disorders TEAE, events (SAD 5 mg) | Rash TEAE, events (SAD 5 mg) | Skin and subcutaneous tissue disorders TEAE, events (SAD 5 mg) | Tooth infection TEAE, events (SAD 5 mg) | Abdominal pain TEAE, events (SAD 20 mg) | Any event TEAE, events (SAD 20 mg) | Diarrhea TEAE, events (SAD 20 mg) | Dysgeusia TEAE, events (SAD 20 mg) | Gastrointestinal disorders TEAE, events (SAD 20 mg) | Headache TEAE, events (SAD 20 mg) | Hypoaesthesia oral TEAE, events (SAD 20 mg) | Infections and infestations TEAE, events (SAD 20 mg) | Insomnia TEAE, events (SAD 20 mg) | Nasopharyngitis TEAE, events (SAD 20 mg) | Nervous system disorders TEAE, events (SAD 20 mg) | Psychiatric disorders TEAE, events (SAD 20 mg) | Rash TEAE, events (SAD 20 mg) | Skin and subcutaneous tissue disorders TEAE, events (SAD 20 mg) | Tooth infection TEAE, events (SAD 20 mg) | Abdominal pain TEAE, events (SAD 60 mg) | Diarrhea TEAE, events (SAD 60 mg) | Dysgeusia TEAE, events (SAD 60 mg) | Gastrointestinal disorders TEAE, events (SAD 60 mg) | Headache TEAE, events (SAD 60 mg) | Hypoaesthesia oral TEAE, events (SAD 60 mg) | Insomnia TEAE, events (SAD 60 mg) | Nasopharyngitis TEAE, events (SAD 60 mg) | Nervous system disorders TEAE, events (SAD 60 mg) | Psychiatric disorders TEAE, events (SAD 60 mg) | Rash TEAE, events (SAD 60 mg) | Skin and subcutaneous tissue disorders TEAE, events (SAD 60 mg) | Abdominal pain TEAE, events (SAD 180 mg) | Any event TEAE, events (SAD 180 mg) | Diarrhea TEAE, events (SAD 180 mg) | Dysgeusia TEAE, events (SAD 180 mg) | Gastrointestinal disorders TEAE, events (SAD 180 mg) | Headache TEAE, events (SAD 180 mg) | Hypoaesthesia oral TEAE, events (SAD 180 mg) | Infections and infestations TEAE, events (SAD 180 mg) | Insomnia TEAE, events (SAD 180 mg) | Nasopharyngitis TEAE, events (SAD 180 mg) | Nervous system disorders TEAE, events (SAD 180 mg) | Psychiatric disorders TEAE, events (SAD 180 mg) | Rash TEAE, events (SAD 180 mg) | Skin and subcutaneous tissue disorders TEAE, events (SAD 180 mg) | Tooth infection TEAE, events (SAD 180 mg) | Diarrhea TEAE, events (SAD 400 mg) | Hypoaesthesia oral TEAE, events (SAD 400 mg) | Infections and infestations TEAE, events (SAD 400 mg) | Insomnia TEAE, events (SAD 400 mg) | Nasopharyngitis TEAE, events (SAD 400 mg) | Psychiatric disorders TEAE, events (SAD 400 mg) | Rash TEAE, events (SAD 400 mg) | Skin and subcutaneous tissue disorders TEAE, events (SAD 400 mg) | Tooth infection TEAE, events (SAD 400 mg) | Abdominal pain TEAE, events (SAD 600 mg) | Diarrhea TEAE, events (SAD 600 mg) | Dysgeusia TEAE, events (SAD 600 mg) | Headache TEAE, events (SAD 600 mg) | Nervous system disorders TEAE, events (SAD 600 mg) | Rash TEAE, events (SAD 600 mg) | Skin and subcutaneous tissue disorders TEAE, events (SAD 600 mg) | Tooth infection TEAE, events (SAD 600 mg)
0 n (%): Abdominal pain TEAE, participants (SAD 5 mg) | Any event TEAE, participants (SAD 5 mg) | Diarrhea TEAE, participants (SAD 5 mg) | Dysgeusia TEAE, participants (SAD 5 mg) | Gastrointestinal disorders TEAE, participants (SAD 5 mg) | Headache TEAE, participants (SAD 5 mg) | Hypoaesthesia oral TEAE, participants (SAD 5 mg) | Infections and infestations TEAE, participants (SAD 5 mg) | Insomnia TEAE, participants (SAD 5 mg) | Nasopharyngitis TEAE, participants (SAD 5 mg) | Nervous system disorders TEAE, participants (SAD 5 mg) | Psychiatric disorders TEAE, participants (SAD 5 mg) | Rash TEAE, participants (SAD 5 mg) | Skin and subcutaneous tissue disorders TEAE, participants (SAD 5 mg) | Tooth infection TEAE, participants (SAD 5 mg) | Abdominal pain TEAE, participants (SAD 20 mg) | Any event TEAE, participants (SAD 20 mg) | Diarrhea TEAE, participants (SAD 20 mg) | Dysgeusia TEAE, participants (SAD 20 mg) | Gastrointestinal disorders TEAE, participants (SAD 20 mg) | Headache TEAE, participants (SAD 20 mg) | Hypoaesthesia oral TEAE, participants (SAD 20 mg) | Infections and infestations TEAE, participants (SAD 20 mg) | Insomnia TEAE, participants (SAD 20 mg) | Nasopharyngitis TEAE, participants (SAD 20 mg) | Nervous system disorders TEAE, participants (SAD 20 mg) | Psychiatric disorders TEAE, participants (SAD 20 mg) | Rash TEAE, participants (SAD 20 mg) | Skin and subcutaneous tissue disorders TEAE, participants (SAD 20 mg) | Tooth infection TEAE, participants (SAD 20 mg) | Abdominal pain TEAE, participants (SAD 60 mg) | Diarrhea TEAE, participants (SAD 60 mg) | Dysgeusia TEAE, participants (SAD 60 mg) | Gastrointestinal disorders TEAE, participants (SAD 60 mg) | Headache TEAE, participants (SAD 60 mg) | Hypoaesthesia oral TEAE, participants (SAD 60 mg) | Insomnia TEAE, participants (SAD 60 mg) | Nasopharyngitis TEAE, participants (SAD 60 mg) | Nervous system disorders TEAE, participants (SAD 60 mg) | Psychiatric disorders TEAE, participants (SAD 60 mg) | Rash TEAE, participants (SAD 60 mg) | Skin and subcutaneous tissue disorders TEAE, participants (SAD 60 mg) | Abdominal pain TEAE, participants (SAD 180 mg) | Any event TEAE, participants (SAD 180 mg) | Diarrhea TEAE, participants (SAD 180 mg) | Dysgeusia TEAE, participants (SAD 180 mg) | Gastrointestinal disorders TEAE, participants (SAD 180 mg) | Headache TEAE, participants (SAD 180 mg) | Hypoaesthesia oral TEAE, participants (SAD 180 mg) | Infections and infestations TEAE, participants (SAD 180 mg) | Insomnia TEAE, participants (SAD 180 mg) | Nasopharyngitis TEAE, participants (SAD 180 mg) | Nervous system disorders TEAE, participants (SAD 180 mg) | Psychiatric disorders TEAE, participants (SAD 180 mg) | Rash TEAE, participants (SAD 180 mg) | Skin and subcutaneous tissue disorders TEAE, participants (SAD 180 mg) | Tooth infection TEAE, participants (SAD 180 mg) | Diarrhea TEAE, participants (SAD 400 mg) | Hypoaesthesia oral TEAE, participants (SAD 400 mg) | Infections and infestations TEAE, participants (SAD 400 mg) | Insomnia TEAE, participants (SAD 400 mg) | Nasopharyngitis TEAE, participants (SAD 400 mg) | Psychiatric disorders TEAE, participants (SAD 400 mg) | Rash TEAE, participants (SAD 400 mg) | Skin and subcutaneous tissue disorders TEAE, participants (SAD 400 mg) | Tooth infection TEAE, participants (SAD 400 mg) | Abdominal pain TEAE, participants (SAD 600 mg) | Diarrhea TEAE, participants (SAD 600 mg) | Dysgeusia TEAE, participants (SAD 600 mg) | Headache TEAE, participants (SAD 600 mg) | Nervous system disorders TEAE, participants (SAD 600 mg) | Rash TEAE, participants (SAD 600 mg) | Skin and subcutaneous tissue disorders TEAE, participants (SAD 600 mg) | Tooth infection TEAE, participants (SAD 600 mg)
3: Nervous system disorders TEAE, events (SAD 400 mg) | Any event TEAE, events (SAD 600 mg)
No participants: Grade ≥ 3 TEAE, treatment-emergent SAEs, TEAEs leading to discontinuation, AESIs (SAD)
well tolerated: tolerability (all single oral doses (5–600 mg))
2 (33.3) n (%): Any event TEAE, participants (SAD 400 mg) | Dysgeusia TEAE, participants (SAD 400 mg) | Nervous system disorders TEAE, participants (SAD 400 mg) | Any event TEAE, participants (SAD 600 mg)
1 (16.7) n (%): Any event TEAE, participants (SAD 60 mg) | Infections and infestations TEAE, participants (SAD 60 mg) | Tooth infection TEAE, participants (SAD 60 mg) | Abdominal pain TEAE, participants (SAD 400 mg) | Gastrointestinal disorders TEAE, participants (SAD 400 mg) | Headache TEAE, participants (SAD 400 mg) | Gastrointestinal disorders TEAE, participants (SAD 600 mg) | Hypoaesthesia oral TEAE, participants (SAD 600 mg) | Infections and infestations TEAE, participants (SAD 600 mg) | Insomnia TEAE, participants (SAD 600 mg) | Nasopharyngitis TEAE, participants (SAD 600 mg) | Psychiatric disorders TEAE, participants (SAD 600 mg)
13.9%: participants with at least one TEAE (SAD, all balinatunfib groups (five of 36))
1: Any event TEAE, events (SAD 60 mg) | Infections and infestations TEAE, events (SAD 60 mg) | Tooth infection TEAE, events (SAD 60 mg) | Abdominal pain TEAE, events (SAD 400 mg) | Gastrointestinal disorders TEAE, events (SAD 400 mg) | Headache TEAE, events (SAD 400 mg) | Gastrointestinal disorders TEAE, events (SAD 600 mg) | Hypoaesthesia oral TEAE, events (SAD 600 mg) | Infections and infestations TEAE, events (SAD 600 mg) | Insomnia TEAE, events (SAD 600 mg) | Nasopharyngitis TEAE, events (SAD 600 mg) | Psychiatric disorders TEAE, events (SAD 600 mg)

From PMC12166256 (Clinical Pharmacology and Therapeutics, 2025)
